Experimental data taken from ChEMBL document CHEMBL1143844, “Biochemical studies on the mechanism of human immunodeficiency virus type 1 reverse transcriptase resistance to 1-(beta-D-dioxolane)thymine triphosphate” (Antimicrob Agents Chemother, 2007).

Columns and labels:
[1] = Inhibition of HIV1 reverse transcriptase wild type HXB2(a) in presence of 3.2 mM ATP by prA/odT assay; design: species or system Human immunodeficiency virus 1
[2] = Inhibition of HIV1 reverse transcriptase wild type HXB2(b) in presence of 3.2 mM ATP by prA/odT assay; design: species or system Human immunodeficiency virus 1
[3] = Inhibition of HIV1 reverse transcriptase 41L/69S-SG/184V/210W/215Y mutant by heteropolymeric DNA polymerase assay; design: species or system Human immunodeficiency virus 1
Method in brief: (§1)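 Purified p66/p51 HIV-1 RT, or p66 homodimer for 65R, at 30–100 pM (about 1.5–4.5 mU/well). Plate-bound 18-mer DNA primer on a 50-base 5′-A12-(GTCA)5-3′ DNA template. dATP, dGTP, dCTP and BrdUTP at 1.0 μM each, no ATP. Buffer: HEPES 50 mM pH 7.3, 10 mM MgCl2. Incubation 180 min at 33°C, NaOH dehybridization, anti-BrdU-AP tracer, A405. IC50 from seven inhibitor concentrations, at least two experiments in duplicate.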

[4] = Inhibition of HIV1 reverse transcriptase 41L/67N/70R/215Y/219Q mutant in presence of 3.2 mM ATP by prA/odT assay; design: species or system Human immunodeficiency virus 1
Method in brief: (§2)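 Buffer: 50 mM HEPES pH 7.3, 10 mM MgCl2, 0.5% Triton X-100, 0.1 mg/ml BSA. Incubation 180 min at 33°C. Product detected with AP-conjugated anti-BrdU at 405 nm. […] Ki from four inhibitor levels. At least two experiments in duplicate.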

[5] = Inhibition of HIV1 reverse transcriptase wild type HXB2(a) by heteropolymeric DNA polymerase assay; design: species or system Human immunodeficiency virus 1
Method in brief: (§3)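 Heteropolymeric assay without ATP: plate-bound 18-mer DNA primer (~110 nM) with 50-mer 5′-A12-(GTCA)5 template (190 nM). dATP, dGTP, dCTP and BrdUTP at 1.0 μM each, in HEPES 50 mM pH 7.3, MgCl2 10 mM. RT 30–100 pM, 33°C for 180 min, then NaOH dehybridization and anti-BrdU-AP tracer read at 405 nm. IC50 from seven triphosphate concentrations; two to four runs in duplicate.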

[6] = Inhibition of HIV1 HXB2 reverse transcriptase 41L/67N/70R/215Y/219Q mutant by heteropolymeric DNA polymerase assay
[7] = Inhibition of HIV1 reverse transcriptase 41L/67N/70R/210W/215Y mutant in presence of 3.2 mM ATP by prA/odT assay; design: species or system Human immunodeficiency virus 1; method in brief: as §2
[8] = Inhibition of HIV1 reverse transcriptase 41L/69S-SG/184V/210W/215Y mutant in presence of 5 mM ATP by heteropolymeric DNA polymerase assay; design: species or system Human immunodeficiency virus 1
Method in brief: (§4)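 Heteropolymeric DNA polymerase assay with ATP added at 5 mM. Purified HIV-1 RT at 30–100 pM acts on a plate-bound DNA primer with a 5′-A12-(GTCA)5-3′ template. dATP, dGTP, dCTP and BrdUTP at 1.0 μM each. Incubation 180 min at 33°C. BrdUMP incorporation read via anti-BrdU-AP at 405 nm after NaOH dehybridization. IC50 from seven inhibitor concentrations, at least two experiments in duplicate.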

[9] = Inhibition of HIV1 reverse transcriptase 41L/67N/70R/210W/215Y mutant by heteropolymeric DNA polymerase assay; design: species or system Human immunodeficiency virus 1; method in brief: as §1
[10] = Inhibition of HIV1 reverse transcriptase wild type HXB2(b) by heteropolymeric DNA polymerase assay; design: species or system Human immunodeficiency virus 1; method in brief: as §3
[11] = Inhibition of HIV1 reverse transcriptase 41L/67N/70R/210W/215Y mutant in presence of 5'-A12-(GTCA)5-3' by heteropolymeric DNA polymerase assay; design: species or system Human immunodeficiency virus 1
Method in brief: (§5)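 DNA polymerase assay with 5 mM ATP and 1 μM each dATP, dGTP, dCTP and BrdUTP. The 50-base DNA template carries a 5′-A12 tail with a (GTCA)5 or (GACT)5 repeat. IC50 from at least two experiments in duplicate. Fold change is relative to wild-type RT on the same template.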

[12] = Inhibition of HIV1 reverse transcriptase 41L/67N/70R/184V/210W/215Y mutant by heteropolymeric DNA polymerase assay; design: species or system Human immunodeficiency virus 1; method in brief: as §1
[13] = Inhibition of HIV1 reverse transcriptase wild type HXB2(a) in presence of 20 uM dNTP by heteropolymeric DNA polymerase assay; design: species or system Human immunodeficiency virus 1
Method in brief: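 Heteropolymeric DNA assay containing 5 mM ATP on the 5′-A12-(GTCA)5 template, with each dNTP (BrdUTP in place of TTP) at 1 μM or, in the modified version, 20 μM. Mean IC50 from at least two runs in duplicate.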

[14] = Inhibition of HIV1 reverse transcriptase wild type HXB2(a) in presence of 5'-A12-(GACT)5-3' by heteropolymeric DNA polymerase assay; design: species or system Human immunodeficiency virus 1
Method in brief: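 Heteropolymeric DNA assay with 5 mM ATP and dNTPs (BrdUTP replacing TTP) at 1.0 μM, using an alternative template repeat, 5′-A12-(GACT)5-3′. Run at 33°C for 180 min, followed by NaOH dehybridization and anti-BrdU-AP detection at 405 nm. IC50 reported in μM as the mean of at least two runs in duplicate.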

[15] = Inhibition of HIV1 reverse transcriptase 41L/67N/70R/210W/215Y mutant in presence of 5 mM ATP by heteropolymeric DNA polymerase assay; design: species or system Human immunodeficiency virus 1
Method in brief: as §4, with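 “33°C.” for “33°C. BrdUMP incorporation read via anti-BrdU-AP at 405 nm after NaOH dehybridization.”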

[16] = Inhibition of HIV1 reverse transcriptase 41L/69S-SG/210W/215Y mutant in presence of 5'-A12-(GACT)5-3' by heteropolymeric DNA polymerase assay
[17] = Inhibition of HIV1 reverse transcriptase 41L/67N/70R/210W/215Y mutant in presence of 5'-A12-(GACT)5-3' by heteropolymeric DNA polymerase assay; design: species or system Human immunodeficiency virus 1
Method in brief: as §5, with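 “repeat. Incubation 180 min at 33°C, NaOH dehybridization, anti-BrdU-AP detection at 405 nm.” for “repeat.”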

Compound	Ki [1] [nM]	Ki [2] [nM]	IC50 [3] [nM]	Ki [4] [nM]	IC50 [5] [nM]	IC50 [6] [nM]	Ki [7] [nM]	IC50 [8] [nM]	IC50 [9] [nM]	IC50 [10] [nM]	IC50 [11] [nM]	IC50 [12] [nM]	IC50 [13] [nM]	IC50 [14] [nM]	IC50 [15] [nM]	IC50 [16] [nM]	IC50 [17] [nM]
Cc1cn([C@H]2C[C@H](N=[N+]=[N-])[C@@H](COP(=O)(O)OP(=O)(O)OP(=O)(O)O)O2)c(=O)[nH]c1=O [ZIDOVUDINE TRIPHOSPHATE]	5.4	4	210	95	180	190	130	1200	140	200							
C[C@H](Cn1cnc2c(N)ncnc21)OCP(=O)(O)OP(=O)(O)OP(=O)(O)O					1600				1400		13000	1400	19000	2800	13000	17000	8600
Cc1cn([C@H]2CO[C@@H](COP(=O)(O)OP(=O)(O)OP(=O)(O)O)O2)c(=O)[nH]c1=O	2.8	1.8	220	11		130	13	1400		120	500	160	2000	310	500	780	400
